The values below come from ChEMBL document CHEMBL1157760, “Design, synthesis and anticancer activities of stilbene-coumarin hybrid compounds: Identification of novel proapoptotic agents” (Bioorg Med Chem, 2010).

The subject of assay [1] is NCI-H460. Put plainly: Antiproliferative activity against human H460 cells after 72 hrs. The format is functional, cell-based. Conditions: NCI-H460, 72 h. Put shortly:
(§1)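 Growth inhibition: log-phase tumour cells seeded in duplicate, drug added 24 h after seeding, cells harvested 72 h after exposure and counted with a cell counter. IC50 taken as concentration giving 50% fewer cells than untreated control.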

The test system of assay [2] is NCI-H460. Description: Induction of apoptosis in human H460 cells assessed as cleavage of PARP at 1.5 uM after 24 hrs by Western blot analysis. The format is functional, cell-based. Summed up:
(§2)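 After 24 h drug exposure, H460 cells rinsed twice in ice-cold PBS with 0.1 mM sodium orthovanadate and lysed in hot sample buffer. Protein quantified, separated by SDS-PAGE, transferred to nitrocellulose, probed with primary antibodies and HRP secondaries, and detected by enhanced chemiluminescence. Actin served as loading control.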

Assay [3] has as its system NCI-H460. Description: Increase in CDKp21 protein expression in human H460 cells at 1.5 uM after 24 hrs by Western blot analysis. The format is functional, cell-based. Summed up: as §2
Background: A western blot detects proteins with antibodies after separation by electrophoresis.

Assay [4] deals with NCI-H460. Description: Upregulation of cyclin B1 protein expression in human H460 cells at 1.5 uM after 24 hrs by Western blot analysis. It is filed as functional, cell-based. Summed up: as §2
Assay [5] deals with NCI-H460. Put plainly: Upregulation of p34CDC2 protein expression in human H460 cells at 1.5 uM after 24 hrs by Western blot analysis. It is filed as functional, cell-based. Summed up: as §2
Assay [6] deals with NCI-H460. Put plainly: Induction of apoptosis in human H460 cells assessed as CDKp21-p34CDC2 complex formation at 1.5 uM after 24 hrs by immunoprecipitation assay. The format is functional, cell-based. Put shortly:
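H460 cells exposed 24 h at 1.5 µM, lysed in NET buffer (pH 7.4, 0.1% NP40, protease inhibitors) on ice then at 4 °C. Lysate cleared at 10,000g and BCA-quantified. 500 µg immunoprecipitated with anti-cdc2 antibody 2 h at 4 °C, then with protein A-sepharose overnight at 4 °C. Pellets washed, eluted and immunoblotted for p34cdc2 and p21.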

Assay [7] has as its system NCI-H460. Description: Antitumor activity against human H460 cells xenograft model assessed as tumor growth inhibition at 10 to 20 mg/kg, po administered daily. The format is functional. To be noted: dose mg/kg 10-20. For orientation: In xenograft studies the graft and the host belong to different species.
For assay [8], the system named is A-431. Put plainly: Antiproliferative activity against human A431 cells after 72 hrs. The format is functional, cell-based. To be noted: A-431, 72 h. Summed up:
as §1

Assay [9] is described as follows: Antiproliferative activity against human JR8 cells after 72 hrs. It is filed as functional, cell-based. Conditions: JR8, 72 h. Put shortly: as §1
For assay [10], the system named is NCI-H460. Put plainly: Induction of apoptosis in human H460 cells at 0.5 to 1.5 uM after 72 hrs by TUNEL assay. The format is functional, cell-based. Put shortly: (§3)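 H460 cells exposed 72 h to drug. Floating plus adherent cells fixed in 4% paraformaldehyde for 60 min at room temperature, then resuspended in ice-cold PBS. Fluorescein in situ cell-death (TUNEL) kit used and cells read by flow cytometry. Result given as percent TUNEL-positive cells against untreated control.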

Assay [11] relates to NCI-H460. Put plainly: Induction of apoptosis in human H460 cells assessed as cleavage of caspase 3 at 1.5 uM after 24 hrs by Western blot analysis. The format is functional, cell-based. Summed up:
as §2

For assay [12], the system named is NCI-H460. Put plainly: Increase in CDKp21 protein expression in human H460 cells at 3 uM after 24 hrs by Western blot analysis. The format is functional, cell-based. Summed up:
as §2

Assay [13] relates to NCI-H460. Description: Upregulation of cyclin B1 protein expression in human H460 cells at 3 uM after 24 hrs by Western blot analysis. The format is functional, cell-based. Put shortly:
as §2

For assay [14], the system named is NCI-H460. Put plainly: Upregulation of p34CDC2 protein expression in human H460 cells at 3 uM after 24 hrs by Western blot analysis. It is filed as functional, cell-based. Put shortly:
as §2

For assay [15], the system named is NCI-H460. Description: Induction of apoptosis in human H460 cells at 0.3 to 3 uM after 72 hrs by TUNEL assay. It is filed as functional, cell-based. Put shortly:
as §3

Assay [16] deals with NCI-H460. Put plainly: Cell cycle arrest in human H460 cells assessed as accumulation at G2/M phase after 24 hrs by propidium iodide staining-based flow cytometry. It is filed as functional. Summed up:
(§4)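 H460 cells treated 24 h at 10 and 20 µM (resveratrol), 0.5 and 1.5 µM, or 0.3 and 3 µM, then analysed for cell cycle phase distribution (G1, S, G2/M).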
For orientation: In flow cytometry, cells or beads pass a laser one at a time.

For assay [17], the system named is NCI-H460. Put plainly: Cell cycle arrest in human H460 cells assessed as accumulation at G2/M phase at 20 uM after 24 hrs by propidium iodide staining-based flow cytometry. The format is functional. Put shortly:
as §4

The subject of assay [18] is NCI-H460. Description: Induction of apoptosis in human H460 cells at 10 to 20 uM after 72 hrs by TUNEL assay. The format is functional, cell-based. Put shortly:
as §3

Active and inactive are the calls of the source. No cut-off for these calls is given here. Some results are limits rather than exact numbers.

Usually IC50 stands for the concentration that gives 50% inhibition. High values mean a need for much substance, low ones inhibition by little substance. On to `COc1ccc2c(/C=C/c3ccc(OC)c(OC)c3OC)cc(=O)oc2c1`, for which the IC50 in assay [1] is more than 50 µM.
On the same count and under the same terms, the figure for `COc1cc(/C=C/c2cc(=O)oc3ccccc23)cc(OC)c1` is 2.6 µM; for `O=c1cc(/C=C/c2cc(O)cc(O)c2)c2ccc(O)cc2o1` it is 27 µM.
Consider `COc1cc(/C=C/c2cc(=O)oc3cc(OC)ccc23)cc(OC)c1`, for which the outcome in [2], in [3], in assay [4], in assay [5], in assay [6] and in assay [10] was Active. Also, the outcome in assay [11] was Active. For the same compound, the “inhibition (INH)” value in assay [7] is recorded as 50%. The IC50 was found to be 3.44 µM in [8], 0.45 µM in assay [1] and 3.2 µM in assay [9].
`COc1cccc(/C=C/c2cc(=O)oc3cc(OC)ccc23)c1` yielded a half-inhibitory concentration (IC50) in assay [1] of 12.9 µM.
As for `COc1ccc2c(/C=C/c3cc(C)cc(C)c3)cc(=O)oc2c1`, the result in [12], in assay [13], in assay [14] and in assay [15] was Active. In addition, the IC50 in assay [8] came out at 3.5 µM; in assay [1] it was 0.29 µM; in assay [9], 3.5 µM.
In the case of `COc1cc(/C=C/c2cc3ccc(OC)cc3oc2=O)cc(OC)c1`, the IC50 in [1] is more than 10 µM.
On the same count and under the same terms, with `COc1cc(/C=C/c2cc(=O)oc3ccc(OC)cc23)cc(OC)c1` the figure was 11 µM; with `COc1ccc2c(/C=C/c3cc(OC)c(OC)c(OC)c3)cc(=O)oc2c1`, more than 100 µM.
On the same count and under the same terms, with `COc1ccc2c(/C=C/c3ccc(OCC=C(C)C)cc3)cc(=O)oc2c1` the figure was more than 50 µM.
For the compound `Oc1ccc(/C=C/c2cc(O)cc(O)c2)cc1` [RESVERATROL], the Activity result in assay [16] is “Dose-dependent effect”. Further, in assay [17], the result was Active. In [1], this compound gave an IC50 of 12.9 µM. The result in assay [18] was inactive.
